≈ marks a conversion by molar mass, not a printed value.
Legend:
P388 [1] = test: In vitro inhibition against P-388 mouse leukemia cells using growth inhibition assay at the concentration of 100 ug/mL; assay type: functional
Procedure, shortened: (§1)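 P-388 mouse leukemia cells in culture, by the National Cancer Institute protocol. Tested at 6.25-100 μg/mL and reported as percent growth inhibition. Carbocyclic adenosine is the positive control.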

P388 [2] = test: In vitro inhibition against P-388 mouse leukemia cells using growth inhibition assay at the concentration of 12.5 ug/mL; assay type: functional; procedure, shortened: as §1
P388 [3] = test: In vitro inhibition against P-388 mouse leukemia cells using growth inhibition assay at the concentration of 25 ug/mL; assay type: functional; procedure, shortened: as §1
P388 [4] = test: In vitro inhibition against P-388 mouse leukemia cells using growth inhibition assay at the concentration of 50 ug/mL; assay type: functional; procedure, shortened: as §1
P388 [5] = test: In vitro inhibition against P-388 mouse leukemia cells using growth inhibition assay at the concentration of 6.25 ug/mL; assay type: functional; procedure, shortened: as §1
MDCK [6] = test: In vitro antiviral activity against influenza virus (type A0/PR/8/34) in Madin-Darby canine kidney (MDCK) host cell cultures; assay type: functional, Canis lupus familiaris
Vero [7] = test: (§2) In vitro antiviral activity against herpes simplex virus type 1 (E-377 strain) in Vero host cell cultures; assay type: functional, Chlorocebus sabaeus
Procedure, shortened: (§3)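 CPE inhibition assay with HSV-1 strain E-377 replicating in Vero cells. ID50 is the minimum concentration (μg/mL) inhibiting CPE by 50%, from regression with semilog curve fitting. MTC is the minimum concentration (μg/mL) giving any cytotoxicity. TI is MTC divided by ID50.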

Vero [8] = test: Minimum concentration (ug/mL) for in vitro antiviral activity against herpes simplex virus type 1 (E-377 strain) in Vero host cell cultures; assay type: functional, Chlorocebus sabaeus; procedure, shortened: as §3
Vero [9] = test: In vitro antiviral activity against herpes simplex virus type 1 (E-377 strain) in Vero host cell cultures (MTC/ID50); assay type: functional, Chlorocebus sabaeus; procedure, shortened: as §3
Vero [10] = test: In vitro minimum drug concentration that inhibited herpes simplex virus type 1 (E-377 strain)-induced cytopathogenic effects by 50% in vero cell cultures; assay type: functional; settings: Chlorocebus sabaeus, read-out: ID50 (the source's name); procedure, shortened: as §3
MRC5 [11] = test: Cytotoxicity against MRC5 (human diploid embryonic lung cells) cell monolayer cultures at the concentration of 320 uM; Slightly toxic; assay type: functional, cell-based
MRC5 [12] = test: Cytotoxicity against MRC5 (human diploid embryonic lung cells)cell monolayer cultures at the concentration of 1000 uM; Slightly toxic; assay type: functional, cell-based
MRC5 [13] = test: Cytotoxicity against MRC5 (human diploid embryonic lung cells)cell monolayer cultures at the concentration of 100 uM; assay type: functional
MRC5 [14] = test: Cytotoxicity against MRC5 (human diploid embryonic lung cells)cell monolayer cultures at the concentration of 32 uM; assay type: functional
MRC5 [15] = test: Effect of compound on yields of human cytomegalovirus (HCMV) in MRC5 (human diploid embryonic lung cells)cell monolayer cultures at the concentration of 100 uM; assay type: functional
Procedure, shortened: (§4)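 Virus yield reduction assay with HCMV strain Ad169, passaged, titrated and assayed in MRC5 human diploid embryonic lung cells. Virus yields are read as PFU. Includes a virus control and a DHPG positive control.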

MRC5 [16] = test: Effect of compound on yields of human cytomegalovirus (HCMV) in MRC5 (human diploid embryonic lung cells)cell monolayer cultures at the concentration of 3.2 uM; assay type: functional; procedure, shortened: as §4
MRC5 [17] = test: Effect of compound on yields of human cytomegalovirus (HCMV) in MRC5 (human diploid embryonic lung cells)cell monolayer cultures at the concentration of 320 uM; assay type: functional; procedure, shortened: as §4
MRC5 [18] = test: Effect of compound on yields of human cytomegalovirus (HCMV) in MRC5 (human diploid embryonic lung cells)cell monolayer cultures at the concentration of 32 uM; assay type: functional; procedure, shortened: as §4
MRC5 [19] = test: Effect of compound treatment on yields of human cytomegalovirus (HCMV) in MRC5 (human diploid embryonic lung cells)cell monolayer cultures at the concentration of 1000 uM; assay type: functional; procedure, shortened: as §4
MRC5 [20] = test: Cytotoxicity against MRC5 (human diploid embryonic lung cells)cell monolayer cultures by using MTT [3-(4,5-Dimethylthiazol-2-yl)-2,5-diphenyltetrazolium bromide]assay at the concentration of 32 uM; assay type: functional
Procedure, shortened: (§5)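 MRC5 human diploid embryonic lung cell monolayers. Cytotoxicity is quantified by host-cell mitochondrial reduction of MTT to MTT formazan. It was run alongside the HCMV yield reduction assay.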

MRC5 [21] = test: Cytotoxicity against MRC5 (human diploid embryonic lung cells)cell monolayer cultures by using MTT [3-(4,5-Dimethylthiazol-2-yl)-2,5-diphenyltetrazolium bromide]assay at the concentration of 100 uM; assay type: functional; procedure, shortened: as §5
MRC5 [22] = test: Cytotoxicity against MRC5 (human diploid embryonic lung cells) cell monolayer cultures by using MTT [3-(4,5-Dimethylthiazol-2-yl)-2,5-diphenyltetrazolium bromide]assay at the concentration of 1000 uM; assay type: functional; procedure, shortened: as §5
MRC5 [23] = test: Cytotoxicity against MRC5 (human diploid embryonic lung cells) cell monolayer cultures by using MTT [3-(4,5-Dimethylthiazol-2-yl)-2,5-diphenyltetrazolium bromide]assay at the concentration of 320 uM; assay type: functional; procedure, shortened: as §5
MRC5 [24] = test: Effect of compound on yields of human cytomegalovirus (HCMV) in MRC5 (human diploid embryonic lung cells)cell monolayer cultures at the concentration of 0 uM; assay type: functional; procedure, shortened: as §4
Vero [25] = test: as §2; assay type: functional; settings: Chlorocebus sabaeus, read-out: ID50 (the source's name); procedure, shortened: as §3
Vero [26] = test: as §2; assay type: functional, Chlorocebus sabaeus; remark: listed apart in the source
Procedure, shortened: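 CPE-inhibition assay: HSV-1 strain E-377 replicating in African green monkey kidney (Vero) cells. ID50 is the minimum drug concentration (μg/mL) giving 50% CPE inhibition, taken from semilog regression curve fitting. Cytotoxicity was scored as the minimum concentration (μg/mL) showing any toxicity (MTC). TI = MTC/ID50.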

MRC5 [27] = test: Effect of compound on yields of human cytomegalovirus (HCMV) in MRC5 (human diploid embryonic lung cells)cell monolayer cultures at the concentration of 10 uM; assay type: functional; procedure, shortened: as §4
MDCK [28] = test: Minimum concentration (ug/mL) for in vitro antiviral activity against influenza virus (type A0/PR/8/34) in Madin-Darby canine kidney (MDCK) host cell cultures; assay type: functional, Canis lupus familiaris
Procedure, shortened: (§6)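 MDCK host cell cultures infected with influenza A0/PR/8/34, scored for inhibition of virus-induced cytopathogenic effect (CPE). ID50 is the minimum drug concentration (μg/mL) that cut CPE by 50%, from semilog regression curve fitting. MTC is the minimum concentration (μg/mL) at which any cytotoxicity was seen. Therapeutic index is MTC divided by ID50.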

Vero [29] = test: In vitro minimum drug concentration that inhibited herpes simplex virus type 1 (E-377 strain) virus-induced cytopathogenic effects by 50% in vero cells; assay type: functional; settings: Chlorocebus sabaeus, read-out: ID50 (the source's name); procedure, shortened: as §3
MDCK [30] = test: In vitro minimum drug concentration that inhibited the influenza virus-induced cytopathogenic effects by 50% in Madin-Darby canine kidney (MDCK) host cell cultures; assay type: functional; settings: Canis lupus familiaris, read-out: ID50 (the source's name); procedure, shortened: as §6
MDCK [31] = test: In vitro antiviral activity against influenza virus (type A0/PR/8/34) in Madin-Darby canine kidney (MDCK) host cell cultures (MTC/ID50); assay type: functional, Canis lupus familiaris; procedure, shortened: as §6
MRC5 [32] = test: Effect of compound treatment on yields of human cytomegalovirus (HCMV) in MRC5 (human diploid embryonic lung cells) monolayer cultures at the concentration of 32 uM; assay type: functional; procedure, shortened: as §4

Nc1ncnc2c1ncn2[C@@H]1C[C@H](CO)[C@@H](O)[C@H]1O [ARISTEROMYCIN]
inhibition at 100 µg/mL (P388 [1]): 100%
inhibition at 12.5 µg/mL (P388 [2]): 100%
inhibition at 25 µg/mL (P388 [3]): 100%
inhibition at 50 µg/mL (P388 [4]): 100%
inhibition at 6.25 µg/mL (P388 [5]): 100%

Nc1nc(Cl)c2ncn(C3CC(CO)C(O)C3O)c2n1 (centres undefined)
Virus rating (MDCK [6]): 0
inhibition at 100 µg/mL (P388 [1]): 2.8%
inhibition at 12.5 µg/mL (P388 [2]): 0%
inhibition at 25 µg/mL (P388 [3]): 0%
inhibition at 50 µg/mL (P388 [4]): 0%
inhibition at 6.25 µg/mL (P388 [5]): 0%
Virus rating (Vero [7]): 0
MTC (Vero [8]): 299.7 µg/mL

Nc1nc(N)c2ncn(C3CC(CO)C(O)C3O)c2n1 (centres undefined)
Virus rating (MDCK [6]): 0
inhibition at 100 µg/mL (P388 [1]): 42.3%
inhibition at 12.5 µg/mL (P388 [2]): 0%
inhibition at 25 µg/mL (P388 [3]): 0%
inhibition at 50 µg/mL (P388 [4]): 11.3%
inhibition at 6.25 µg/mL (P388 [5]): 0%
Therapeutic index (Vero [9]): 1.4
Virus rating (Vero [7]): 0.6 VR
MTC (Vero [8]): 280.3 µg/mL
IC50 (Vero [10]): 195 µg/mL (≈ 696 µM)

Nc1nc(O)c2ncn(C3CC(CO)C(O)C3O)c2n1 (centres undefined)
Virus rating (MDCK [6]): 0
Gross morphology (MRC5 [11]): Toxic
Gross morphology (MRC5 [12]): Toxic
Gross morphology (MRC5 [13]): 0
Gross morphology (MRC5 [14]): 0
HCMV yield (MRC5 [15]): 3.7 log10 pfu/mL
HCMV yield reduction (MRC5 [15]): 1.7 log10 pfu/mL
HCMV yield (MRC5 [16]): 4.9 log10 pfu/mL
HCMV yield reduction (MRC5 [16]): 0.5 log10 pfu/mL
HCMV yield (MRC5 [17]): 2.5 log10 pfu/mL
HCMV yield reduction (MRC5 [17]): 2.9 log10 pfu/mL
HCMV yield (MRC5 [18]): 4.2 log10 pfu/mL
HCMV yield reduction (MRC5 [18]): 1.2 log10 pfu/mL
HCMV yield (MRC5 [19]): < 0.6 log10 pfu/mL
HCMV yield reduction (MRC5 [19]): > 4.8 log10 pfu/mL
Control (MRC5 [20]): 103%
Control (MRC5 [21]): 97%
Control (MRC5 [22]): 88%
Control (MRC5 [23]): 93%
HCMV yield (MRC5 [24]): 5.4 log10 pfu/mL
inhibition at 100 µg/mL (P388 [1]): 71.6%
inhibition at 12.5 µg/mL (P388 [2]): 9.1%
inhibition at 25 µg/mL (P388 [3]): 42.1%
inhibition at 50 µg/mL (P388 [4]): 58.4%
inhibition at 6.25 µg/mL (P388 [5]): 0%
Virus rating (Vero [7]): 2.1
IC50 (Vero [25]): 83.4 µg/mL (≈ 297 µM)
MTC (Vero [8]): >299.3 µg/mL
TI (Vero [26]): >3.6
HCMV yield (MRC5 [27]): 4.8 log10 pfu/mL
HCMV yield reduction (MRC5 [27]): 0.6 log10 pfu/mL

Nc1nc(O)c2nnn(C3CC(CO)C(O)C3O)c2n1 (centres undefined)
MTC (MDCK [28]): 95 µg/mL
Virus rating (MDCK [6]): 0.2
inhibition at 100 µg/mL (P388 [1]): 63.9%
inhibition at 12.5 µg/mL (P388 [2]): 0%
inhibition at 25 µg/mL (P388 [3]): 5%
inhibition at 50 µg/mL (P388 [4]): 27.4%
inhibition at 6.25 µg/mL (P388 [5]): 0%
Virus rating (Vero [7]): 0
MTC (Vero [8]): 300.3 µg/mL

Nc1ncnc2c1ncn2[C@@H]1O[C@H](CO)[C@@H](O)[C@@H]1O [VIDARABINE]
Therapeutic index (Vero [9]): 5.6
Virus rating (Vero [7]): 2.4
IC50 (Vero [25]): 4.8 µg/mL (≈ 18 µM)
MTC (Vero [8]): 26.8 µg/mL

Nc1nc2c(ncn2COCCO)c(=O)[nH]1 [ACYCLOVIR]
Therapeutic index (Vero [9]): >240.3
Virus rating (Vero [7]): 6.2
IC50 (Vero [29]): 0.9 µg/mL (≈ 4 µM)
MTC (Vero [8]): >255.2 µg/mL

Nc1nc(N)c2nnn(C3CC(CO)C(O)C3O)c2n1 (centres undefined)
Virus rating (MDCK [6]): 0
inhibition at 100 µg/mL (P388 [1]): 58.4%
inhibition at 12.5 µg/mL (P388 [2]): 0%
inhibition at 25 µg/mL (P388 [3]): 12.2%
inhibition at 50 µg/mL (P388 [4]): 31.5%
inhibition at 6.25 µg/mL (P388 [5]): 0%
Virus rating (Vero [7]): 0
MTC (Vero [8]): >294.8 µg/mL

NC(=O)c1ncn([C@@H]2O[C@H](CO)[C@@H](O)[C@H]2O)n1 [RIBAVIRIN]
IC50 (MDCK [30]): 3.1 µg/mL (≈ 12.7 µM)
MTC (MDCK [28]): 32 µg/mL
Therapeutic index (MDCK [31]): 10.3
Virus rating (MDCK [6]): 3.4

Nc1nc2c(ncn2COC(CO)CO)c(=O)[nH]1 [GANCICLOVIR]
HCMV yield (MRC5 [32]): 2.4 log10 pfu/mL
HCMV yield reduction (MRC5 [32]): 3 log10 pfu/mL

Nc1nc(Cl)c2nnn(C3CC(CO)C(O)C3O)c2n1 (centres undefined)
MTC (MDCK [28]): >256.3 µg/mL
Virus rating (MDCK [6]): 0.3
inhibition at 100 µg/mL (P388 [1]): 99.1%
inhibition at 12.5 µg/mL (P388 [2]): 0%
inhibition at 25 µg/mL (P388 [3]): 14.2%
inhibition at 50 µg/mL (P388 [4]): 40.1%
inhibition at 6.25 µg/mL (P388 [5]): 0%
Virus rating (Vero [7]): 0
MTC (Vero [8]): 300.7 µg/mL

— ChEMBL document CHEMBL1125060, “Synthesis and biological evaluation of carbocyclic analogues of lyxofuranosides of 2-amino-6-substituted-purines and 2-amino-6-substituted-8-azapurines” (1990)
